Measured values collected from several papers.
EGFR L861Q: Epidermal growth factor receptor (EGFR, Homo sapiens, UniProt P00533, L861Q)
EGFR: Epidermal growth factor receptor (EGFR, Homo sapiens, UniProt P00533)
EGFR L858R/T790M: Epidermal growth factor receptor (EGFR, Homo sapiens, UniProt P00533, L858R/T790M)
EGFR G719C: Epidermal growth factor receptor (EGFR, Homo sapiens, UniProt P00533, G719C)

| SMILES | target | read-out | mode | technique | concentration | endpoint | value |
| --- | --- | --- | --- | --- | --- | --- | --- |
| COc1ccc2[nH]c3c4[nH]c5ccc(OC)cc5c4c4c(c3c2c1)C(=O)NC4=O | EGFR L861Q | binding | – | – | 1 µM | remaining binding | 71% |
| COc1ccc2oc(-c3ccc4nc(N)oc4c3)c/c(=N\c3ccccc3NC(=O)CCN)c2c1 | EGFR | binding | – | – | 1 µM | remaining binding | 97% |
| CCCCC(=O)Nc1ccc(-c2ccc3ncn(CCC)c(=O)c3c2)cn1 | EGFR L861Q | binding | – | competition with immobilised ligand | 0.5 µM | remaining binding | 100% |
| CNC(=O)c1ccccc1Nc1nc(Nc2ccc(CO)nc2)ncc1Cl | EGFR | enzyme activity | inhibitor | radiometric | 1 µM | remaining activity | 26% |
| CO[C@@H]1[C@H](N(C)C(=O)c2ccccc2)C[C@H]2O[C@]1(C)n1c3ccccc3c3c4c(c5c6ccccc6n2c5c31)C(=O)NC4 | Epidermal growth factor receptor (EGFR, Homo sapiens, UniProt P00533, A750P/del747-749) | enzyme activity | inhibitor | – | 1 µM | inhibition | 74% |
| COc1c(Cl)cccc1Nc1c(-c2ccncc2OC[C@@H]2COCCO2)[nH]c2c1C(=O)NCC2 | EGFR | enzyme activity | inhibitor | radiometric | 1 µM | inhibition | > 80% |
| CC#CC(=O)N1CCC[C@H]1c1nc(-c2ccc(C(=O)Nc3ccccn3)cc2)c2c(N)nccn12 | Epidermal growth factor receptor (EGFR, Homo sapiens, UniProt P00533, del752-759) | enzyme activity | inhibitor | – | 1 µM | inhibition | 0% |
| C[C@H]1CC[C@H](n2c3cnccc3c3cnc(Nc4ccc5c(n4)CCN(C(=O)CO)C5)nc32)CC1 | EGFR L858R/T790M | cell-free assay | – | – | 1 µM | remaining signal | 93% |
| C#Cc1cnc(Nc2ccc(CO)nc2)nc1Nc1ccccc1S(C)(=O)=NC#N (centres unmarked) | EGFR | enzyme activity | inhibitor | radiometric | 1 µM | remaining activity | 75.6% |
| Cc1ccc(NC(=O)c2ccnc(C(F)(F)F)c2)cc1-c1cc(OCCO)nc(N2CCOCC2)c1 | EGFR L858R/T790M | binding | – | – | 1 µM | remaining binding | 84% |
| C1=C/COCc2cc(ccc2OCCN2CCCC2)Nc2nccc(n2)-c2cccc(c2)COC/1 | EGFR G719C | binding | – | – | 0.1 µM | remaining binding | 75% |
| CN1CCN(C(=O)c2ccc(NC(=O)Nc3ccc(N(C)c4ccnc(Nc5ccc(CS(C)(=O)=O)cc5)n4)cc3)cc2)CC1 | Epidermal growth factor receptor (EGFR, Homo sapiens, UniProt P00533, L858R) | binding | – | – | 1 µM | remaining binding | 92% |
| CS(=O)(=O)c1ccccc1Nc1nc(Nc2ccnc(CO)c2)ncc1Cl | EGFR | enzyme activity | inhibitor | radiometric | 1 µM | remaining activity | 94.8% |
| C=CC(=O)N1CCC([C@@H]2CCNc3c(C(N)=O)c(-c4ccc(Oc5ccccc5)cc4)nn32)CC1 | EGFR G719C | cell-free assay | – | – | 1 µM | inhibition | 92% |
